Key:
CYP1A2 [1] = biological target: T1, CYP1A2 (Homo sapiens, UniProt P05177); experiment: Reversible inhibition of CYP1A2 in human liver microsomes at 10 uM after 20 mins in presence of NADPH by LC-MS/MS analysis; format: ADME
T1 sequence (P05177 whole entry): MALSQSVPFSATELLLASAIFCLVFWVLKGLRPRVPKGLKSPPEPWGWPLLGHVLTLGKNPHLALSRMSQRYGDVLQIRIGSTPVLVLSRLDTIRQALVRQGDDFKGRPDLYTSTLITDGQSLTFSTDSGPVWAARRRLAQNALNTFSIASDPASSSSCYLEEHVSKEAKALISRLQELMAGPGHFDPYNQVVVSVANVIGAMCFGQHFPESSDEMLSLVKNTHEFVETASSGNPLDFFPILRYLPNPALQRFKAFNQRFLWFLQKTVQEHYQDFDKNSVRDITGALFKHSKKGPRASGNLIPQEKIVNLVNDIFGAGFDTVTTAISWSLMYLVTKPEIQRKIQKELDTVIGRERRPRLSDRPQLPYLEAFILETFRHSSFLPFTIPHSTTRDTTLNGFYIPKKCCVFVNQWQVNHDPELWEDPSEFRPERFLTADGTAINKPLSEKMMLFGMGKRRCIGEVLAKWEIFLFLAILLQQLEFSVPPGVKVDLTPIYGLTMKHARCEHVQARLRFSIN

CYP3A4 [2] = biological target: T2, CYP3A4 (Homo sapiens, UniProt P08684); experiment: (§1) Reversible inhibition of CYP3A4 in human liver microsomes at 10 uM after 20 mins in presence of NADPH by LC-MS/MS analysis; format: ADME; details: liver microsomes
CYP2C9 [3] = biological target: T3, CYP2C9 (Homo sapiens, UniProt P11712); experiment: (§2) Reversible inhibition of CYP2C9 in human liver microsomes at 10 uM after 20 mins by in presence of NADPH LC-MS/MS analysis; format: ADME; details: liver microsomes
CYP2C19 [4] = biological target: T4, CYP2C19 (Homo sapiens, UniProt P33261); experiment: (§3) Reversible inhibition of CYP2C19 in human liver microsomes at 10 uM after 20 mins in presence of NADPH by LC-MS/MS analysis; format: ADME; details: liver microsomes
[5] = Intrinsic clearance in monkey liver microsomes assessed per mg protein at 1 uM preincubated for 5 mins followed by NADPH addition measured after 5 to 30 mins by LC-MS/MS analysis; details: liver microsomes; read-out: CLH
[6] = Drug recovery in rat liver microsomes at 1 uM measured after 30 mins by LC-MS/MS analysis; format: ADME, microsome; details: liver microsomes, read-out: Drug recovery
NCI-H1993 = experiment: Growth inhibition of human NCI-H1993 cells after 72 hrs by CCK-8 assay; format: functional, cell-based
SNU-5 = experiment: Growth inhibition of human SNU5 cells after 72 hrs by CCK-8 assay; format: functional, cell-based
Cytochrome P450 3A4 [7] = biological target: T5, Cytochrome P450 3A4 (Homo sapiens, UniProt P08684); experiment: (§4) Time dependent irreversible inhibition of CYP3A4 in human liver microsomes at 10 uM preincubated with compound followed by NADPH addition by LC-MS/MS analysis; format: ADME; details: microsomes, 10 µM
How it was run: (§5)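 HLM (0.2 mg/ml) with 10 µM compound were preincubated 0, 5, 10 or 20 min at 37°C with 1 mM NADPH or PBS. Substrate cocktail (halved concentrations) plus NADPH was then added for 10 min. Metabolites were measured by LC-MS/MS. Kobs is the slope of relative activity versus preincubation time.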

[8] = Intrinsic clearance in rat liver microsomes assessed per mg protein at 1 uM preincubated for 5 mins followed by NADPH addition measured after 5 to 30 mins by LC-MS/MS analysis; format: ADME, microsome; details: read-out: CLH
How it was run: (§6)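 Microsomes (0.5 mg/ml) with 1 µM compound were preincubated 5 min at 37°C in 100 mM phosphate buffer pH 7.4, then started with 1 mM NADPH. Samples were taken at 0, 5, 10 and 30 min, quenched with acetonitrile/tinidazole and run by LC-MS/MS. CLint = k / microsomal protein concentration. Midazolam was the positive control.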

[9] = Intrinsic clearance in human liver microsomes assessed per mg protein at 1 uM preincubated for 5 mins followed by NADPH addition measured after 5 to 30 mins by LC-MS/MS analysis; format: ADME, microsome; details: read-out: CLH; how it was run: as §6
CYP2D6 [10] = biological target: T6, CYP2D6 (Homo sapiens, UniProt P10635); experiment: Reversible inhibition of CYP2D6 in human liver microsomes at 10 uM after 20 mins in presence of NADPH by LC-MS/MS analysis; format: ADME; details: liver microsomes
[11] = Drug recovery in human liver microsomes at 1 uM measured after 30 mins by LC-MS/MS analysis; format: ADME, microsome; details: liver microsomes, read-out: Drug recovery
How it was run: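 Liver microsomes (0.5 mg/ml) were incubated with 1 µM compound at 37°C in 100 mM phosphate buffer pH 7.4 without NADPH for 30 min. Reactions were quenched with acetonitrile/tinidazole internal standard and analysed by LC-MS/MS. Recovery (%) was taken from the compound/internal standard peak area ratio.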

[12] = Drug recovery in monkey liver microsomes at 1 uM measured after 30 mins by LC-MS/MS analysis
Rattus norvegicus = experiment: (§7) Oral bioavailability in Sprague-Dawley rat plasma at 6 mg/kg by UPLC-MS/MS analysis; format: ADME, organism-based; details: in vivo
How it was run: (§8)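 Male Sprague-Dawley rats (180-220 g) were fasted overnight with free access to water. Dosing was intravenous (n=2) or oral at 6 mg/kg (n=3). Heparinized blood was drawn from 0 to 1440 min. Plasma was frozen at -20°C, then precipitated with acetonitrile containing internal standard, centrifuged and analysed by UPLC-MS/MS.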

[13] = biological target: Hepatocyte growth factor receptor (Homo sapiens, UniProt P08581); experiment: Inhibition of c-MET (unknown origin) using TK substrate-biotin peptide as substrate preincubated for 5 to 10 mins followed by ATP addition measured after 30 mins by HTRF assay
[14] = as §7; format: ADME, organism-based; details: Sprague-Dawley, plasma; how it was run: as §8
CYP1A2 [15] = biological target: T1, CYP1A2; experiment: Time dependent irreversible inhibition of CYP1A2 in human liver microsomes at 10 uM preincubated with compound followed by NADPH addition by LC-MS/MS analysis; format: ADME; details: liver microsomes; how it was run: as §5
CYP2C19 [16] = biological target: T4, CYP2C19; experiment: Time dependent irreversible inhibition of CYP2C19 in human liver microsomes at 10 uM preincubated with compound followed by NADPH addition by LC-MS/MS analysis; format: ADME; how it was run: as §5
CYP2D6 [17] = biological target: T6, CYP2D6; experiment: Time dependent irreversible inhibition of CYP2D6 in human liver microsomes at 10 uM preincubated with compound followed by NADPH addition by LC-MS/MS analysis; format: ADME; details: liver microsomes; how it was run: as §5
[18] = AUC (0 to 24 hrs) in Sprague-Dawley rat plasma at 6 mg/kg, po by UPLC-MS/MS analysis; format: ADME, organism-based; set-up: dose 6 mg/kg, time < 24 hr, route oral; how it was run: as §8
[19] = Clearance in Sprague-Dawley rat plasma at 1 mg/kg, iv by UPLC-MS/MS analysis; format: ADME, organism-based; how it was run: as §8
CYP3A4 [20] = biological target: T2, CYP3A4; experiment: as §4; format: ADME; details: liver microsomes; how it was run: as §5
[21] = Volume of distribution at steady state in Sprague-Dawley rat plasma at 1 mg/kg, iv by UPLC-MS/MS analysis; format: ADME, organism-based; details: read-out: Vdss
How it was run: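 Male Sprague-Dawley rats (180-220 g), fasted overnight with water available, dosed iv (n=2). Blood on heparin collected from 0 to 1440 min. Plasma obtained by centrifugation and stored at -20°C. Proteins precipitated with acetonitrile containing internal standard, then UPLC-MS/MS. Vss taken from the iv data.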

CYP2C9 [22] = biological target: T3, CYP2C9; experiment: Time dependent irreversible inhibition of CYP2C9 in human liver microsomes at 10 uM preincubated with compound followed by NADPH addition by LC-MS/MS analysis; format: ADME; details: liver microsomes; how it was run: as §5
[23] = Half life in Sprague-Dawley rat plasma at 1 mg/kg, iv by UPLC-MS/MS analysis; format: ADME, organism-based; how it was run: as §8
[24] = Cmax in Sprague-Dawley rat plasma at 6 mg/kg, po by UPLC-MS/MS analysis; format: ADME, organism-based; set-up: dose 6 mg/kg, route oral; how it was run: as §8
Cytochrome P450 3A4 [25] = biological target: T5, Cytochrome P450 3A4; experiment: as §1; format: ADME; details: microsomes, 20 min, 10 µM
Cytochrome P450 2C9 = Cytochrome P450 2C9 (Homo sapiens, UniProt P11712); experiment: as §2; format: ADME; details: microsomes, 20 min, 10 µM
Cytochrome P450 2C19 = Cytochrome P450 2C19 (Homo sapiens, UniProt P33261); experiment: as §3; format: ADME; details: microsomes, 20 min, 10 µM
Sequence of Cytochrome P450 2C19 (P33261 whole entry): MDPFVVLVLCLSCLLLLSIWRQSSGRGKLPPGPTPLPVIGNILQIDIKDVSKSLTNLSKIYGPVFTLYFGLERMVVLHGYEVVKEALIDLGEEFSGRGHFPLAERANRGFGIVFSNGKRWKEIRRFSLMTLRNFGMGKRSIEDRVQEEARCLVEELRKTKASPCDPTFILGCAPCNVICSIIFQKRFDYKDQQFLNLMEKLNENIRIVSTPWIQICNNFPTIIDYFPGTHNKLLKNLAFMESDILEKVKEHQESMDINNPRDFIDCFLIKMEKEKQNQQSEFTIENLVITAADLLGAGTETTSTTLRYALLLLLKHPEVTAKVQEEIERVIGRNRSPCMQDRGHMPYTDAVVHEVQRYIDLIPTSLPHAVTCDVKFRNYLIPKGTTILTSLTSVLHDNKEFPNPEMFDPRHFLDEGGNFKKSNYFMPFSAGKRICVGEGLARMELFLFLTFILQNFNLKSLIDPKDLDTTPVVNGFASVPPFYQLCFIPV

T5 sequence (P08684 whole entry): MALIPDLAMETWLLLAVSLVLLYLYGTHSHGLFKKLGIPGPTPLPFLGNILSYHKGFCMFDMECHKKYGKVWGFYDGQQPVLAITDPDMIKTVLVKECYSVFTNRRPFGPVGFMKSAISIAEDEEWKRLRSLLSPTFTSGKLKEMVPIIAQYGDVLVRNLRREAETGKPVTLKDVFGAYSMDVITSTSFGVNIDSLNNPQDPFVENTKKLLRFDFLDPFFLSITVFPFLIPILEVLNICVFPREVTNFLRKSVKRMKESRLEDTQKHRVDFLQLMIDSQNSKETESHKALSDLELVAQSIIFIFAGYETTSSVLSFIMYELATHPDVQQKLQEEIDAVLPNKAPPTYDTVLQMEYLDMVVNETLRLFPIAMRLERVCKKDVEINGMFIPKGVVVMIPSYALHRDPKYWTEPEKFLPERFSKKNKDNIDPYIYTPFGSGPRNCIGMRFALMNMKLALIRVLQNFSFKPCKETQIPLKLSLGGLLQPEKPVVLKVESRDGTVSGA
T2 sequence (P08684 whole entry): as above
T3 sequence (P11712 whole entry): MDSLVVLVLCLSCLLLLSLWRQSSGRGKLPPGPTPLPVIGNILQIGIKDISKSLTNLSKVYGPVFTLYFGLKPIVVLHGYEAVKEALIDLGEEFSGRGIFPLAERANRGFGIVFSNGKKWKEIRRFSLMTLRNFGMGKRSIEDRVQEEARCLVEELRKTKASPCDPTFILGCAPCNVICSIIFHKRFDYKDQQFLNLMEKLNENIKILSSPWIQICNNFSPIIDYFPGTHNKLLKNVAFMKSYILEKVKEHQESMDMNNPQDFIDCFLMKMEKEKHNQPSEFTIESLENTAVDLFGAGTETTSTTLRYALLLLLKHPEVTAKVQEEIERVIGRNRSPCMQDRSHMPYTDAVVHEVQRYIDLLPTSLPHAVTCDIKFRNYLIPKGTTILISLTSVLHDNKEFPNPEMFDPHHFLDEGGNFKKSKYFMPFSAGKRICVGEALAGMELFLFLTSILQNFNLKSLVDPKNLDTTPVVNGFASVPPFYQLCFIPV
T4 sequence (P33261 whole entry): as the sequence (P33261 whole entry) above
T6 sequence (P10635 whole entry): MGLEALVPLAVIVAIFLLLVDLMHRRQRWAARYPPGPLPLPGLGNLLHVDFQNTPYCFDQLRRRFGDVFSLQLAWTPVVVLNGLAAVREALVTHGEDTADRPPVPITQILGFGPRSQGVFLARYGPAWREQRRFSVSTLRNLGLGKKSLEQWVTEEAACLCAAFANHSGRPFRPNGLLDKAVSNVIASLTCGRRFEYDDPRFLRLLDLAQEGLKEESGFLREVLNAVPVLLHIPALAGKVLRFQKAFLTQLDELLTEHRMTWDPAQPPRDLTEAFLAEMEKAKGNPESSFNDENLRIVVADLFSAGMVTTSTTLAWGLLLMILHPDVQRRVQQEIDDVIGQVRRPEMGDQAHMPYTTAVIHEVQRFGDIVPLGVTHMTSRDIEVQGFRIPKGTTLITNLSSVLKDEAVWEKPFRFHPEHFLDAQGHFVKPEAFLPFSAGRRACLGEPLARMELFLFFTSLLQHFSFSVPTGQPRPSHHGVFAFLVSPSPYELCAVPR
Sequence of Cytochrome P450 2C9 (P11712 whole entry): as the sequence (P11712 whole entry) above
Sequence of Hepatocyte growth factor receptor (P08581 whole entry): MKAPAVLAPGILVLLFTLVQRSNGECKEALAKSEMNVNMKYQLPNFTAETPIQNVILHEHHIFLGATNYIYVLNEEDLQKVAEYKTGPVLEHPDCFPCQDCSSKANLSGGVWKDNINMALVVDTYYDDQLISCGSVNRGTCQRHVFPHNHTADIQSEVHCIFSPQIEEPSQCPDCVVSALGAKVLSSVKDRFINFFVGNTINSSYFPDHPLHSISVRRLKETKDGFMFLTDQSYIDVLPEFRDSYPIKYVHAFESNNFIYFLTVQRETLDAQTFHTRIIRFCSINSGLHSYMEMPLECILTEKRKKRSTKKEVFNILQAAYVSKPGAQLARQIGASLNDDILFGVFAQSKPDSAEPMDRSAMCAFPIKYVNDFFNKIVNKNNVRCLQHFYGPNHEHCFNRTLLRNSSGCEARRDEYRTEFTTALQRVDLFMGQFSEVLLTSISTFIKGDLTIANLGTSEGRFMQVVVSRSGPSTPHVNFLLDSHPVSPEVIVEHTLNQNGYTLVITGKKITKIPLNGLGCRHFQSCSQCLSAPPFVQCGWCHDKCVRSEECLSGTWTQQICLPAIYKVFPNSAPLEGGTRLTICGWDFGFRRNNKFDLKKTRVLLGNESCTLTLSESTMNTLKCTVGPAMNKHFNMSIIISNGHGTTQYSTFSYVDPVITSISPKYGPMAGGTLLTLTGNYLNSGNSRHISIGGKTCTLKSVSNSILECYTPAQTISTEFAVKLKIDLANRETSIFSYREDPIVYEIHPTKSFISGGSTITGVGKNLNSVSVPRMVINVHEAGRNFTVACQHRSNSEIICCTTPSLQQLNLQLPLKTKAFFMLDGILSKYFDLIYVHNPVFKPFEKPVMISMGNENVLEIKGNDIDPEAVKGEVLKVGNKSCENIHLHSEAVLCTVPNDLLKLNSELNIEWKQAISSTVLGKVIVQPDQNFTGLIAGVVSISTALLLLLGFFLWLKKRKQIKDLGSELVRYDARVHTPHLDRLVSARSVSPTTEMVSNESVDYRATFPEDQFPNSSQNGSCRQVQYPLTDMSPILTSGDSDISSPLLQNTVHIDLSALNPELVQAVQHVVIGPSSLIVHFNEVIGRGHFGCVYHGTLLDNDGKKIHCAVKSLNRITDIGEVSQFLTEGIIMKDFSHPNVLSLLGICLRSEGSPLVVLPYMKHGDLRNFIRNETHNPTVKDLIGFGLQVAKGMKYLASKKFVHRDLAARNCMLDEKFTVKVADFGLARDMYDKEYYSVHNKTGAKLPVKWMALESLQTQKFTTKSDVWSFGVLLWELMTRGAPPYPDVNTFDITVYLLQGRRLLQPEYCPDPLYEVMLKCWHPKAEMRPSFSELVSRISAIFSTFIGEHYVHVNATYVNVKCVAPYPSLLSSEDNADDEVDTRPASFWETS

| inhibition at 20 min, 10 µM (CYP1A2 [1]) | inhibition at 20 min, 10 µM (CYP3A4 [2]) | inhibition at 20 min, 10 µM (CYP2C9 [3]) | inhibition at 20 min, 10 µM (CYP2C19 [4]) | microsomal CLint at 1 µM [5] | remaining at 0.5 h, 1 µM [6] | IC50 (NCI-H1993; Homo sapiens, NCI-H1993, 72 h) | IC50 (SNU-5; Homo sapiens, SNU-5, 72 h) | TDI (Cytochrome P450 3A4 [7]) | microsomal CLint at 1 µM [8] | microsomal CLint at 1 µM [9] | inhibition at 20 min, 10 µM (CYP2D6 [10]) | remaining at 0.5 h, 1 µM [11] | remaining at 0.5 h, 1 µM [12] | inhibition at 10 µM (CYP1A2 [15]) | inhibition at 10 µM (CYP2C19 [16]) | inhibition at 10 µM (CYP2D6 [17]) | inhibition at 10 µM (CYP3A4 [20]) | inhibition at 10 µM (CYP2C9 [22]) | further results | Structure (SMILES) |
| --- | --- | --- | --- | --- | --- | --- | --- | --- | --- | --- | --- | --- | --- | --- | --- | --- | --- | --- | --- | --- |
| < 50% | < 50% | < 50% | < 50% | 50 µL/min/mg | 94% | 0.4 nM | 0.4 nM | Active | 12 µL/min/mg | 11 µL/min/mg | < 50% | 97% | 99% |  |  |  |  |  |  | CC(c1c(F)cc2ncc(-c3cnn(C)c3)cc2c1F)n1nnc2ncc(-c3ccc(C(N)=O)c(F)c3)nc21 (stereo unspecified) |
|  |  |  |  |  |  |  |  |  |  |  |  |  |  |  |  |  |  |  | F (Rattus norvegicus): 8.6%; IC50 (NCI-H1993; nci-h1993): 0.7 nM; IC50 (SNU-5; snu-5): 0.8 nM; IC50 [13]: 0.68 nM | CC(c1cc2cc(-c3cnn(C)c3)cnc2cc1F)n1nnc2ncc(-c3cnn(CCO)c3)nc21 (single isomer, unassigned; enantiomer 1) |
| < 50% | < 50% | < 50% | < 50% | 6 µL/min/mg | 115% | 0.9 nM | 0.6 nM |  | 1 µL/min/mg | 2 µL/min/mg | < 50% | 120% | 103% | < 50% | < 50% | < 50% | < 50% | < 50% | bioavailability [14]: 8.2%; AUC(0-t) at 24 h [18]: 879 ng·h/mL; clearance [19]: 9.33 mL/min/kg; Vd [21]: 2 L/kg; half-life [23]: 3.2 h; Cmax [24]: 98.9 ng/mL | CC(c1cc2cc(-c3cnn(C)c3)cnc2cc1F)n1nnc2ncc(-c3ccc(C(N)=O)c(F)c3)nc21 (stereo unspecified) |
| < 50% | < 50% | < 50% | < 50% | 11 µL/min/mg | 103% | 0.9 nM | 1.7 nM | Active | 34 µL/min/mg | 5 µL/min/mg | < 50% | 101% | 65% |  |  |  |  |  |  | CC(c1cc2cc(-c3cnn(C)c3)cnc2cc1F)n1nnc2ncc(-c3cnn(C)c3)nc21 (stereo unspecified) |
|  |  |  |  | 49 µL/min/mg | 106% | 3.2 nM | 2.5 nM |  | 55 µL/min/mg | 4 µL/min/mg |  | 113% | 103% | < 50% | < 50% | < 50% | < 50% | < 50% | inhibition (INH) (Cytochrome P450 3A4 [25]): Active; inhibition (INH) (Cytochrome P450 2C9): Active; inhibition (INH) (Cytochrome P450 2C19): Active | CC(c1cc2cc(-c3cnn(C)c3)cnc2cc1F)n1nnc2ncc(-c3ccncc3)nc21 (stereo unspecified) |
|  |  |  |  | 86 µL/min/mg | 94% | 0.8 nM | 1.3 nM | Active | 22 µL/min/mg | 17 µL/min/mg |  | 91% | 75% |  |  |  |  |  | inhibition (INH) (Cytochrome P450 2C9): Active; inhibition (INH) (Cytochrome P450 2C19): Active | CC(c1c(F)cc2ncc(-c3cnn(C)c3)cc2c1F)n1nnc2ncc(-c3cnn(C)c3)nc21 (stereo unspecified) |
|  |  |  |  | 16 µL/min/mg | 114% | 0.5 nM | 0.6 nM |  | 5 µL/min/mg | 1 µL/min/mg |  | 115% | 97% | < 50% | < 50% | < 50% | < 50% | < 50% | inhibition (INH) (Cytochrome P450 3A4 [25]): Active | CNC(=O)c1ccc(-c2cnc3nnn(C(C)c4ccc5ncc(-c6cnn(C)c6)cc5c4)c3n2)cc1F (stereo unspecified) |
|  |  |  |  |  |  | 0.6 nM |  |  |  |  |  |  |  |  |  |  |  |  | bioavailability [14]: 8.8%; IC50 (SNU-5; snu-5): 0.6 nM; IC50 [13]: 0.48 nM | CC(c1cc2cc(-c3cnn(C)c3)cnc2cc1F)n1nnc2ncc(-c3cnn(CCO)c3)nc21 (single isomer, unassigned; enantiomer 2) |
